Assay results from ChEMBL document CHEMBL3120050, “Synthesis, receptor affinity and effect on pentylenetetrazole-induced seizure threshold of novel benzodiazepine analogues: 3-Substituted 5-(2-phenoxybenzyl)-4H-1,2,4-triazoles and 2-amino-5-(phenoxybenzyl)-1,3,4-oxadiazoles” (Bioorg Med Chem, 2014).

Columns and labels:
Mus musculus [1] = test: Anticonvulsant activity in NMRI mouse assessed as pentylenetetrazole-induced clonic seizure threshold at 5 mg/kg, ip administered 60 mins before pentylenetetrazole challenge; assay type: functional; conditions: route intraperitoneal
Summary of the method: (§1)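 Male NMRI mice (24-30 g), at least eight per group, each used once. Compounds dispersed in 0.5% CMC and given i.p. in 10 ml/kg, 60 min before PTZ. PTZ (0.5% in saline) infused i.v. into the tail vein at 0.5 ml/min in unrestrained animals until forelimb clonus then full body clonus. Threshold = minimal PTZ dose (mg/kg) for clonic seizure, expressed as % and compared with CMC group; mean ± SEM.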

Mus musculus [2] = test: Anticonvulsant activity in NMRI mouse assessed as pentylenetetrazole-induced clonic seizure threshold at 20 mg/kg, ip administered 60 mins before pentylenetetrazole challenge; assay type: functional; conditions: route intraperitoneal; summary of the method: as §1
Mus musculus [3] = test: Anticonvulsant activity in NMRI mouse assessed as pentylenetetrazole-induced clonic seizure threshold at 10 mg/kg, ip administered 60 mins before pentylenetetrazole challenge; assay type: functional; conditions: route intraperitoneal; summary of the method: as §1
[4] = Displacement of [3H]flumazenil from GABAA/BZD receptor in Sprague-Dawley rat cortical membrane after 35 mins by competition binding assay
Summary of the method: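 Cortex from male Sprague-Dawley rats (300-350 g), homogenized in Tris-HCl, washed, and preincubated 30 min at 37°C; membranes stored at -20°C and used within 1-15 days. 100 µg membrane protein incubated with 8.6×10^-5 nmole [3H]-flumazenil plus increasing test ligand in 50 mM Tris-HCl pH 7.4 (0.5 mL), 30°C, 35 min. Stopped by centrifugation. Excess diazepam defined nonspecific binding. Triplicates; IC50 = 50% inhibition of specific binding.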

Clc1ccc(Cc2nnc(SCc3ccccc3)[nH]2)c(Oc2ccccc2Cl)c1
Activity (Mus musculus [1]): 112.52%
Activity (Mus musculus [2]): 128.77%
Activity (Mus musculus [3]): 122.18%
IC50 [4]: 2.23 nM
Kd [4]: 1.36 nM

Nc1nnc(Cc2ccc(Cl)cc2Oc2ccccc2F)o1
Activity (Mus musculus [1]): 111.61%
Activity (Mus musculus [2]): 154.23%
Activity (Mus musculus [3]): 128.95%
IC50 [4]: 1.89 nM
Kd [4]: 1.16 nM

c1ccc(CSc2nnc(Cc3ccccc3Oc3ccccc3)[nH]2)cc1
Activity (Mus musculus [1]): 129.27%
Activity (Mus musculus [2]): 143.4%
Activity (Mus musculus [3]): 139.21%
IC50 [4]: 2.07 nM
Kd [4]: 1.27 nM

CCSc1nnc(Cc2ccccc2Oc2ccccc2)[nH]1
Activity (Mus musculus [1]): 132.47%
Activity (Mus musculus [2]): 168.55%
Activity (Mus musculus [3]): 141.9%

CSc1nnc(Cc2ccc(Cl)cc2Oc2ccccc2F)[nH]1
Activity (Mus musculus [1]): 110.43%
Activity (Mus musculus [2]): 135.53%
Activity (Mus musculus [3]): 121.41%
IC50 [4]: 3.78 nM
Kd [4]: 2.32 nM

CSc1nnc(Cc2ccccc2Oc2ccccc2)[nH]1
Activity (Mus musculus [1]): 120.26%
Activity (Mus musculus [2]): 147.06%
Activity (Mus musculus [3]): 132.83%
IC50 [4]: 1.38 nM
Kd [4]: 0.84 nM

CN1C(=O)CN=C(c2ccccc2)c2cc(Cl)ccc21 [DIAZEPAM]
IC50 [4]: 2.86 nM
Kd [4]: 1.75 nM

Nc1nnc(Cc2ccc(Cl)cc2Oc2ccccc2Cl)o1
Activity (Mus musculus [1]): 125.22%
Activity (Mus musculus [2]): 170.25%
Activity (Mus musculus [3]): 132.44%
IC50 [4]: 1.75 nM
Kd [4]: 1.1 nM

CCOc1nnc(Cc2ccc(Cl)cc2Oc2ccccc2Cl)[nH]1
Activity (Mus musculus [1]): 120.06%
Activity (Mus musculus [2]): 134.63%
Activity (Mus musculus [3]): 122.29%
IC50 [4]: 2.13 nM
Kd [4]: 1.3 nM

Nc1nnc(Cc2ccccc2Oc2ccccc2)o1
Activity (Mus musculus [1]): 131.63%
Activity (Mus musculus [2]): 174.36%
Activity (Mus musculus [3]): 142.52%
IC50 [4]: 1.9 nM
Kd [4]: 1.17 nM

CCCSc1nnc(Cc2ccccc2Oc2ccccc2)[nH]1
Activity (Mus musculus [1]): 127.77%
Activity (Mus musculus [2]): 157.5%
Activity (Mus musculus [3]): 139.38%
IC50 [4]: 1.24 nM
Kd [4]: 0.75 nM

CCOc1nnc(Cc2ccc(Cl)cc2Oc2ccccc2F)[nH]1
Activity (Mus musculus [1]): 110.82%
Activity (Mus musculus [2]): 138.25%
Activity (Mus musculus [3]): 115.67%
IC50 [4]: 2.07 nM
Kd [4]: 1.26 nM

CCOc1nnc(Cc2ccccc2Oc2ccccc2)[nH]1
Activity (Mus musculus [1]): 122.56%
Activity (Mus musculus [2]): 143.52%
Activity (Mus musculus [3]): 125.79%
IC50 [4]: 3.49 nM
Kd [4]: 2.14 nM

CSc1nnc(Cc2ccc(Cl)cc2Oc2ccccc2Cl)[nH]1
Activity (Mus musculus [1]): 125.02%
Activity (Mus musculus [2]): 169.89%
Activity (Mus musculus [3]): 131.61%
IC50 [4]: 2.52 nM
Kd [4]: 1.54 nM

Fc1ccccc1Oc1cc(Cl)ccc1Cc1n[nH]c(=S)[nH]1
IC50 [4]: 1.36 nM
Kd [4]: 0.836 nM

CCSc1nnc(Cc2ccc(Cl)cc2Oc2ccccc2F)[nH]1
Activity (Mus musculus [1]): 125.52%
Activity (Mus musculus [2]): 141.4%
Activity (Mus musculus [3]): 144.44%
IC50 [4]: 1.32 nM
Kd [4]: 0.8 nM

S=c1[nH]nc(Cc2ccccc2Oc2ccccc2)[nH]1
Activity (Mus musculus [1]): 126.2%
Activity (Mus musculus [2]): 160.47%
Activity (Mus musculus [3]): 141.88%
IC50 [4]: 3.1 nM
Kd [4]: 1.9 nM

CCCSc1nnc(Cc2ccc(Cl)cc2Oc2ccccc2Cl)[nH]1
Activity (Mus musculus [1]): 117.68%
Activity (Mus musculus [2]): 134.09%
Activity (Mus musculus [3]): 125.29%
IC50 [4]: 1.35 nM
Kd [4]: 0.82 nM

CCCSc1nnc(Cc2ccc(Cl)cc2Oc2ccccc2F)[nH]1
Activity (Mus musculus [1]): 119.45%
Activity (Mus musculus [2]): 133.41%
Activity (Mus musculus [3]): 127.32%
IC50 [4]: 1.97 nM
Kd [4]: 1.21 nM

S=c1[nH]nc(Cc2ccc(Cl)cc2Oc2ccccc2Cl)[nH]1
Activity (Mus musculus [1]): 124.08%
Activity (Mus musculus [2]): 158.77%
Activity (Mus musculus [3]): 138.87%
IC50 [4]: 1.78 nM
Kd [4]: 1.09 nM

Fc1ccccc1Oc1cc(Cl)ccc1Cc1nnc(SCc2ccccc2)[nH]1
Activity (Mus musculus [1]): 165.66%
Activity (Mus musculus [2]): 178.53%
Activity (Mus musculus [3]): 168.6%
IC50 [4]: 0.892 nM
Kd [4]: 0.544 nM

CCSc1nnc(Cc2ccc(Cl)cc2Oc2ccccc2Cl)[nH]1
Activity (Mus musculus [1]): 133.58%
Activity (Mus musculus [2]): 173.98%
Activity (Mus musculus [3]): 139.99%
IC50 [4]: 1.63 nM
Kd [4]: 1 nM
